Laboratory results taken from ChEMBL document CHEMBL4118275, “Synthesis of coumarin derivatives and their cytoprotective effects on t-BHP-induced oxidative damage in HepG2 cells” (Bioorg Med Chem Lett, 2018).
The source made the active and inactive calls. No cut-off for these calls is given here.

Experiments:
HepG2 [1] = assay: Cytoprotective activity against 100 uM t-BHP-induced oxidative stress in human HepG2 cells assessed as cell viability preincubated for 1 hr followed by t-BHP addition measured after 3 hrs by CCK-8 assay (reference value: 22%); type: functional
HepG2 [2] = assay: Cytotoxicity against human HepG2 cells at 10 uM; type: cell-based; conditions: hepg2, 10 µM
[3] = Antioxidant activity assessed as DPPH radical scavenging activity measured after 30 mins; type: functional
In short: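 DPPH radical scavenging was measured, and activity is given as EC50 in μM.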

HepG2 [4] = assay: Cytoprotective activity against 1 mM t-BHP-induced oxidative stress in human HepG2 cells assessed as cell viability preincubated for 1 hr followed by t-BHP addition measured after 3 hrs by CCK-8 assay; type: functional
HepG2 [5] = assay: Cytoprotective activity against 100 uM t-BHP-induced cell damage in human HepG2 cells assessed as increase in mitochondrial membrane potential preincubated for 1 hr followed by t-BHP addition measured after 3 hrs by rhodamine 123 staining based fluorescence microscopy; type: functional
In short: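 HepG2 cells were pretreated with sample, then exposed to 100 μM t-BHP and stained with Rhodamine 123. Mitochondrial membrane potential was judged from fluorescence microscopy images against untreated control and t-BHP-only cells.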

EC50 [3] [µM]	SMILES	Activity (HepG2 [1])	Activity (HepG2 [2])	Activity (HepG2 [4]) [%]	Activity (HepG2 [5])
	CC(C)(O)C1Cc2cc3ccc(=O)oc3cc2O1 (stereo not given)	inactive	Non-Toxic		
	COc1cc(/C=C/C(=O)OC2Cc3c(ccc4ccc(=O)oc34)OC2(C)C)ccc1O (stereo not given)	inactive	Non-Toxic		
	CC1(C)Oc2ccc3ccc(=O)oc3c2CC1OC(=O)/C=C/c1ccc(O)cc1 (stereo not given)	inactive	Non-Toxic		
	COc1ccc(/C=C/C(=O)OC2Cc3c(ccc4ccc(=O)oc34)OC2(C)C)cc1OC (stereo not given)	inactive	Non-Toxic		
	COc1cc(/C=C/C(=O)OC2Cc3c(ccc4ccc(=O)oc34)OC2(C)C)cc(OC)c1OC (stereo not given)	inactive	Non-Toxic		
	COc1ccc(/C=C/C(=O)OC2Cc3c(ccc4ccc(=O)oc34)OC2(C)C)cc1 (stereo not given)	inactive	Non-Toxic		
	CC(C)(OC(=O)/C=C/c1ccc(O)cc1)C1Cc2c(ccc3ccc(=O)oc23)O1 (stereo not given)	inactive	Non-Toxic		
	CC1(C)Oc2ccc3ccc(=O)oc3c2CC1OC(=O)/C=C/c1ccccc1 (stereo not given)	inactive	Non-Toxic		
3.06	CC1(C)Oc2ccc3ccc(=O)oc3c2CC1OC(=O)/C=C/c1ccc(O)c(O)c1 (stereo not given)	86%	Non-Toxic	39	Active
	CC1(C)Oc2cc3oc(=O)ccc3cc2CC1OC(=O)/C=C/c1ccc(O)cc1 (stereo not given)	inactive	Non-Toxic		
	CC1(C)Oc2cc3oc(=O)ccc3cc2CC1O (stereo not given)	inactive	Non-Toxic		
1.5	COC(=O)/C=C/c1ccc(O)c(O)c1 [METHYLCAFFEATE]	31%			
	CC(C)(OC(=O)/C=C/c1ccc(O)cc1)C1Cc2cc3ccc(=O)oc3cc2O1 (stereo not given)	inactive	Non-Toxic		
	CC1(C)Oc2ccc3ccc(=O)oc3c2CC1O (stereo not given) [LOMATIN]	inactive	Non-Toxic		
	CC(C)(O)C1Cc2c(ccc3ccc(=O)oc23)O1 (stereo not given)	inactive	Non-Toxic		

SMILES	EC50 [3] [µM]	Activity (HepG2 [1])	Activity (HepG2 [2])	Activity (HepG2 [4]) [%]	Activity (HepG2 [5])
O=c1c(O)c(-c2ccc(O)c(O)c2)oc2cc(O)cc(O)c12 [QUERCETIN]	0.17	62%			
